Source: ChEMBL document CHEMBL3813669, “Synthesis and in vitro evaluation of hydrazinyl phthalazines against malaria parasite, Plasmodium falciparum” (Bioorg Med Chem Lett, 2016)
Calls of active or inactive are those of the source. The rule behind the calls is not given here.

Experiments:
Plasmodium falciparum [1] = test: Antiplasmodial activity against Plasmodium falciparum 3D7 trophozoite stage infected in human RBCs assessed as reduction in parasitemia at 1 to 100 uM after 48 hrs by Hoechst-3342 staining based flow cytometric analysis; assay type: functional, organism-based
In short: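 3D7 parasites at trophozoite stage (~30 hpi) were exposed to 1, 20 and 100 μM compound, with DMSO-treated negative control. Parasitemia was read by flow cytometry after 48 h.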

Plasmodium falciparum [2] = test: Antiplasmodial activity against chloroquine-resistant Plasmodium falciparum K1 infected in human RBCs assessed as reduction in parasitemia after 48 hrs by Hoechst-3342 staining based flow cytometric analysis; assay type: functional, organism-based; conditions: K1, 48 h
In short: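 The K1 strain was screened across a 0–100 μM compound range alongside 3D7, and IC50 values were derived from parasitemia. Giemsa-stained smears from representative experiments were also examined by microscopy for parasite phenotype.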

Plasmodium falciparum [3] = test: Antiplasmodial activity against Plasmodium falciparum 3D7 infected in human RBCs assessed as inhibition of trophozoite to schizont stage transition at 0.25 to 4 times IC50 measured after 12 hrs by flow cytometric analysis; assay type: functional, organism-based
In short: (§1)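 Synchronised 3D7 cultures received compound at ring (2-4 h), trophozoite (24-26 h) or schizont (36-38 h) stage. Dosing was 4×, 2×, 1× and 0.25× the IC50 estimated from the 3D7 dose-response. Samples were harvested about 12 h later, and stage progression and morphology were monitored by flow cytometry and microscopy.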

Plasmodium falciparum [4] = test: Antiplasmodial activity against Plasmodium falciparum 3D7 infected in human RBCs assessed as inhibition of schizont to ring stage transition at 1 to 4 times IC50 measured after 12 hrs by flow cytometric analysis; assay type: functional, organism-based; in short: as §1
MDCK = test: Cytotoxicity against MDCK cells assessed as cell viability measured after overnight incubation by MTT assay; assay type: cell-based; conditions: Canis lupus familiaris
In short: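 MDCK cells were tested by MTT viability assay at compound concentrations up to 200 μM, alongside controls.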

Plasmodium falciparum [5] = test: Antiplasmodial activity against Plasmodium falciparum 3D7 infected in human RBCs assessed as inhibition of merozoite maturation at schizont stage at IC50 by Giemsa-staining based microscopic analysis; assay type: functional, organism-based
Plasmodium falciparum [6] = test: Antiplasmodial activity against Plasmodium falciparum 3D7 infected in human RBCs assessed as inhibition of ring to trophozoite stage transition at 0.25 to 4 times IC50 measured after 12 hrs by flow cytometric analysis; assay type: functional, organism-based; in short: as §1
[7] = Selectivity index, ratio of IC50 for MDCK cells to IC50 for Plasmodium falciparum 3D7
In short: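 Ratio computed as […]. The 3D7 IC50 came from trophozoite-stage parasites (~24-26 hpi) incubated 48 h with 1.6-100 μM compound, with DMSO and chloroquine controls. The MDCK IC50 came from the MTT assay tested up to 200 μM.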

Plasmodium falciparum [8] = test: Antiplasmodial activity against Plasmodium falciparum 3D7 trophozoite stage infected in human RBCs assessed as reduction in parasitemia after 48 hrs by Hoechst-3342 staining based flow cytometric analysis; assay type: functional, organism-based; conditions: 3D7, 48 h
In short: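 Trophozoite-stage 3D7 parasites (~24–26 hpi) were exposed to 1.6 μM to 100 μM compound for 48 h, with DMSO-treated parasites as negative control and chloroquine as positive control. Parasitemia was read by flow cytometry, and IC50 was estimated from the concentration series.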

Plasmodium falciparum [9] = test: Antiplasmodial activity against Plasmodium falciparum 3D7 infected in human RBCs assessed as inhibition of schizont to ring stage transition at 2 and 4 times IC50 measured after 12 hrs by flow cytometric analysis; assay type: functional, organism-based; in short: as §1
Plasmodium falciparum [10] = test: Antiplasmodial activity against Plasmodium falciparum 3D7 infected in human RBCs assessed as inhibition of trophozoite to schizont stage transition at 2 and 4 times IC50 measured after 12 hrs by flow cytometric analysis; assay type: functional, organism-based; in short: as §1
Plasmodium falciparum [11] = test: Antiplasmodial activity against Plasmodium falciparum 3D7 infected in human RBCs assessed as inhibition of schizont to ring stage transition at 4 times IC50 measured after 12 hrs by flow cytometric analysis; assay type: functional, organism-based; in short: as §1
Plasmodium falciparum [12] = test: Antiplasmodial activity against Plasmodium falciparum 3D7 infected in human RBCs assessed as inhibition of ring to trophozoite stage transition at 4 times IC50 measured after 12 hrs by flow cytometric analysis; assay type: functional, organism-based; in short: as §1

| Structure (SMILES) | inhibition (Plasmodium falciparum [1]) | IC50 (Plasmodium falciparum [2]) [µM] | inhibition (Plasmodium falciparum [3]) | IC50 (MDCK) [µM] | inhibition (Plasmodium falciparum [6]) | Ratio IC50 [7] | IC50 (Plasmodium falciparum [8]) [µM] | inhibition (Plasmodium falciparum [9]) | further results |
| --- | --- | --- | --- | --- | --- | --- | --- | --- | --- |
| C(=N\Nc1nncc2ccccc12)/C1CC1 | Active |  |  |  |  |  |  |  |  |
| Cn1ccnc1/C=N/Nc1nncc2ccccc12 |  | 2.23 | inactive | > 200 | inactive | 57.22 | 3.5 |  | inhibition (Plasmodium falciparum [4]): Active; inhibition (Plasmodium falciparum [5]): Active |
| C(=N\Nc1nncc2ccccc12)/c1ccc2c(c1)CCO2 | Active |  |  |  |  |  |  |  |  |
| O=c1cc(/C=N/Nc2nncc3ccccc23)oc2ccccc12 | Active |  |  |  |  |  |  |  |  |
| C(=N\Nc1nncc2ccccc12)/c1c(-c2ccccc2)[nH]c2ccccc12 |  | 2.43 |  | > 200 | inactive | 57.31 | 3.49 | Active | inhibition (Plasmodium falciparum [10]): Active |
| Oc1ccc(Cl)cc1/C=N\Nc1nncc2ccccc12 |  | 1.69 | inactive | > 100 | inactive | 60.75 | 1.65 | Active | inhibition (Plasmodium falciparum [5]): Active |
| C(=N\Nc1nncc2ccccc12)/c1c[nH]c2ccccc12 |  | 6.66 | inactive | > 200 | inactive | 14.56 | 13.7 |  | inhibition (Plasmodium falciparum [11]): Active |
| CS(=O)(=O)c1ccc(/C=N/Nc2nncc3ccccc23)cc1 | Active |  |  |  |  |  |  |  |  |
| Cc1cc(/C=N/Nc2nncc3ccccc23)c([N+](=O)[O-])cc1C | Active |  |  |  |  |  |  |  |  |
| Cc1[nH]c2ccccc2c1/C=N/Nc1nncc2ccccc12 |  | 5.98 |  | > 200 |  | 16.42 | 12.2 | Active | inhibition (Plasmodium falciparum [12]): Active; inhibition (Plasmodium falciparum [10]): Active |
